These results are taken from ChEMBL document CHEMBL1156932, “Structure based drug design: development of potent and selective factor IXa (FIXa) inhibitors” (J Med Chem, 2010).

Assay [1] is described as follows: Selectivity ratio of Ki for factor 10a to Ki for human recombinant factor 9a.
The target in assay [2] is Coagulation factor X (Homo sapiens, UniProt P00742). The assay is described as follows: Inhibition of factor 10a by amidolytic assay. A digest of the protocol:
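[…] taken as the mean of at least three experiments. Variation between runs stated as under 10%.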

A short description of assay [3]: Selectivity ratio of Ki for uPA to Ki for human recombinant factor 9a.
Assay [4] has as its target Coagulation factor IX (Homo sapiens, UniProt P00740). The assay can be described thus: Inhibition of human recombinant factor 9a by amidolytic assay.
In assay [5] the target is Urokinase-type plasminogen activator (Homo sapiens, UniProt P00749).

Coagulation factor X, sequence (P00742 41-179 limits assumed): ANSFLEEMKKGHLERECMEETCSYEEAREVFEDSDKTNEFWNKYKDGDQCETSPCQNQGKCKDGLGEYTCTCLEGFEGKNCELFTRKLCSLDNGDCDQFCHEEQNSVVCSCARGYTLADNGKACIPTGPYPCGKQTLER
Coagulation factor X, sequence (P00742 235-488 limits assumed): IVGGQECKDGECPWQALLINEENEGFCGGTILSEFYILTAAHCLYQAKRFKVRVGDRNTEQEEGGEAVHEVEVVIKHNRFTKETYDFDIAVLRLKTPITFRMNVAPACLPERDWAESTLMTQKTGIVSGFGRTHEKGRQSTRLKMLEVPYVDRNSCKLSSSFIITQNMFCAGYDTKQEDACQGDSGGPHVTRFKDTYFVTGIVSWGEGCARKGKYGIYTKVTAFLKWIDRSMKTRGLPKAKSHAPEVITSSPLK
Coagulation factor IX, sequence (P00740 47-191 limits assumed): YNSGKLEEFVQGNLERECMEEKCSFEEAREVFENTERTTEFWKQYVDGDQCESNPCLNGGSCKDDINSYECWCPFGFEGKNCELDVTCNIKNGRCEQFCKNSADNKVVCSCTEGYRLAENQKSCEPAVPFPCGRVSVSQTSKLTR
Coagulation factor IX, sequence (P00740 227-461 limits assumed): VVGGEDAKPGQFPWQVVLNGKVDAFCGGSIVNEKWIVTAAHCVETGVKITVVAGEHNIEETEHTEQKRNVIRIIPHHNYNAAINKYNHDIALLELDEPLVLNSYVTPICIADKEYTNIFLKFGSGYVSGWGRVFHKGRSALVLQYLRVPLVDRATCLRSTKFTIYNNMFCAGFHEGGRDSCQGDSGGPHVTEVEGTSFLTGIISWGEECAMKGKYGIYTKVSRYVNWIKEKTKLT

As to `N=C(N)c1cc2c(OC(COC(=O)Nc3cccc(F)c3)c3ccccc3)cccc2s1` (stereo not drawn), the Ratio Ki in assay [1] amounted to 52; in assay [3], 37. Besides, the Ki came to 1300 nM in assay [2], 25 nM in assay [4] and 935 nM in assay [5].
The like results for `N=C(N)c1cc2c(OC(COC(=O)Nc3ccccc3CN)c3ccccc3)cccc2s1` (stereo not drawn) were, in that order, 206, 74, 825 nM, 4 nM and 297 nM.
As for `CN(C)C(=O)c1ccc(NC(=O)C(Oc2cccc3sc(C(=N)N)cc23)c2ccccc2)cc1` (stereo not drawn), the figures for the Ki in assay [2], in assay [4] and in assay [5] were 0.6 nM, 370 nM and 160 nM, respectively.
Take `CN(C)Cc1ccccc1NC(=O)OCC(Oc1cc(F)cc2sc(C(=N)N)cc12)c1ccccc1` (stereo not drawn): the results for the Ratio Ki in assay [1] and in assay [3] were 169 and 117, respectively. In addition, the Ki came out at 1360 nM in assay [2], 8.1 nM in assay [4] and 940 nM in assay [5].
For `CN(C)Cc1ccccc1NC(=O)OCC(Oc1cccc2sc(C(=N)N)cc12)c1ccccc1` (stereo not drawn), in that order: 104, 76, 828 nM, 8 nM and 609 nM.
On to `Cc1noc(C)c1NC(=O)OCC(Oc1cccc2sc(C(=N)N)cc12)c1ccccc1` (stereo not drawn), for which the Ratio Ki in assay [1] amounted to 210; in assay [3] it was 12. The Ki in assay [2] was 2250 nM; in assay [4], 12 nM; in assay [5] it was 142 nM.
For `N=C(N)c1cc2c(OC(COC(=O)Nc3ccccc3F)c3ccccc3)cccc2s1` (stereo not drawn), in that order: 110, 62, 550 nM, 5 nM and 331 nM.
Consider `N=C(N)c1cc2c(OC(COC(=O)NCc3ccccc3)c3ccccc3)cccc2s1` (stereo not drawn), for which the Ki in assay [2] was found to be 830 nM; in assay [4], 61 nM; in assay [5], 510 nM.
`CCOC(=O)c1nccn1-c1ccc(NC(=O)C(Oc2cccc3sc(C(=N)N)cc23)c2ccccc2)cc1` (stereo not drawn): the Ki in assay [2] came to 2.6 nM; in assay [4] it was 420 nM; in assay [5], 190 nM.
In the case of `COc1ccc(NC(=O)OC[C@@H](Oc2cccc3sc(C(=N)N)cc23)c2ccccc2)cc1`, the Ratio Ki worked out at 108 in assay [1] and 47 in assay [3]. The inhibition constant (Ki) came to 3770 nM in assay [2], 35 nM in assay [4] and 1630 nM in assay [5].
In the case of `COc1cccc(NC(=O)C(Oc2cccc3sc(C(=N)N)cc23)c2ccccc2)c1` (stereo not drawn), the inhibition constant (Ki) in assay [2] amounted to 290 nM; in assay [4], 130 nM; in assay [5] it was 170 nM.
For `COC(=O)Cn1nc(C)c(NC(=O)OCC(Oc2cccc3sc(C(=N)N)cc23)c2ccccc2)c1C` (stereo not drawn), the Ratio Ki in assay [1] was 118; in assay [3], 5. The figures for the Ki in assay [2], in assay [4] and in assay [5] were 1300 nM, 11 nM and 59 nM, respectively.
For `N=C(N)c1cc2c(OC(CN)c3ccccc3)cccc2s1` (stereo not drawn), the figures for the Ki in assay [2], in assay [4] and in assay [5] were 4450 nM, 160 nM and 270 nM, respectively.
In the case of `N=C(N)c1cc2c(OC(COC(=O)Nc3ccccc3)c3ccccc3)cc(F)cc2s1` (stereo not drawn), the Ratio Ki in assay [1] turned out to be 102; in assay [3] it was 137. For the same compound, the Ki in assay [2] turned out to be 1590 nM; in assay [4], 15.5 nM; in assay [5], 2110 nM.
As to `CNCc1cc(NC(=O)OCC(Oc2cccc3sc(C(=N)N)cc23)c2ccccc2)n(C)n1` (stereo not drawn), the Ratio Ki in assay [1] turned out to be 254; in assay [3], 50. The Ki in assay [2] was determined as 1270 nM; in assay [4], 5 nM; in assay [5], 251 nM.
For the compound `COc1ccccc1NC(=O)C(Oc1cccc2sc(C(=N)N)cc12)c1ccccc1` (stereo not drawn), the inhibition constant (Ki) in assay [2] worked out at 70 nM; in assay [4], 140 nM; in assay [5] it was 120 nM.
On to `N=C(N)c1cc2c(OC(COC(=O)Nc3ccccc3)c3ccccc3)cccc2s1` (stereo not drawn), for which the Ratio Ki worked out at 181 in assay [1] and 44 in assay [3]. For the same compound, the Ki in assay [2] is 1810 nM; in assay [4] it was 10 nM; in assay [5], 440 nM.
Take `COC(=O)C(C)Oc1cccc2sc(C(=N)N)cc12` (stereo not drawn): the Ki in assay [2] was above 100000 nM; in assay [4], 5150 nM; in assay [5], 2270 nM.
Regarding `CNCc1ccccc1NC(=O)OCC(Oc1cccc2sc(C(=N)N)cc12)c1ccccc1` (stereo not drawn), the Ratio Ki was determined as 383 in assay [1] and 103 in assay [3]. Also, the inhibitory constant (Ki) in assay [2] is 1150 nM; in assay [4], 3 nM; in assay [5], 308 nM.
On to `N=C(N)c1cc2c(OC(CO)c3ccccc3)cccc2s1` (stereo not drawn), for which the results for the Ki in assay [2] and in assay [4] were 1740 nM and 270 nM, respectively.
`CNC(=O)OCC(Oc1cccc2sc(C(=N)N)cc12)c1ccccc1` (stereo not drawn): the Ki in assay [2] was 700 nM; in assay [4], 97 nM; in assay [5], 210 nM.
On to `N=C(N)c1cc2c(OC(CNC(=O)Nc3ccccc3)c3ccccc3)cccc2s1` (stereo not drawn), for which the Ki was determined as 960 nM in assay [2], 29 nM in assay [4] and 250 nM in assay [5].
Take `COc1ccc(NC(=O)OCC(Oc2cccc3sc(C(=N)N)cc23)c2ccccc2)cc1` (stereo not drawn): the Ratio Ki in assay [1] came out at 160; in assay [3] it was 45. For the same compound, the results for the Ki in assay [2], in assay [4] and in assay [5] were 800 nM, 5 nM and 226 nM, respectively.
For `N=C(N)c1cc2c(OC(CNCc3ccccc3)c3ccccc3)cccc2s1` (stereo not drawn), the Ki in assay [2] amounted to 250 nM; in assay [4] it was 100 nM; in assay [5], 310 nM.
On to `CN(C)CCNC(=O)C(Oc1cccc2sc(C(=N)N)cc12)c1ccccc1` (stereo not drawn), for which the Ki in assay [2] came out at 3400 nM; in assay [4] it was 1000 nM; in assay [5], 2130 nM.
For `N=C(N)c1cc2c(OC(C(=O)Nc3ccccc3)c3ccccc3)cccc2s1` (stereo not drawn), in that order: 150 nM, 170 nM and 140 nM.
Turning to `N=C(N)c1cc2c(OC(COC(=O)Nc3c(F)cccc3F)c3ccccc3)cccc2s1` (stereo not drawn), the Ratio Ki in assay [1] amounted to 186; in assay [3], 34. The Ki came to 1300 nM in assay [2], 7 nM in assay [4] and 249 nM in assay [5].
With `N=C(N)c1cc2c(O[C@@H](c3ccccc3)c3nc(-c4ccccc4)no3)cccc2s1`, the Ki is 3970 nM in assay [2], 270 nM in assay [4] and 650 nM in assay [5].
Regarding `COc1ccc(NC(=O)OC[C@H](Oc2cccc3sc(C(=N)N)cc23)c2ccccc2)cc1`, the Ratio Ki in assay [1] turned out to be 200; in assay [3], 30. Moreover, the figures for the Ki in assay [2], in assay [4] and in assay [5] were 600 nM, 3 nM and 89 nM, respectively.
Regarding `COC(=O)CCNC(=O)C(Oc1cccc2sc(C(=N)N)cc12)c1ccccc1` (stereo not drawn), the inhibitory constant (Ki) in assay [4] was 8400 nM.
With `N=C(N)c1cc2c(OC(COC(=O)Nc3ccc(F)cc3F)c3ccccc3)cccc2s1` (stereo not drawn), the figures for the Ratio Ki in assay [1] and in assay [3] were 212 and 82, respectively. Also, the Ki came to 1480 nM in assay [2], 7 nM in assay [4] and 575 nM in assay [5].
Consider `CN1CCN(Cc2ccc(NC(=O)OCC(Oc3cccc4sc(C(=N)N)cc34)c3ccccc3)cc2)CC1` (stereo not drawn), for which the results for the Ratio Ki in assay [1] and in assay [3] were 156 and 20, respectively. For the same compound, the results for the Ki in assay [2], in assay [4] and in assay [5] were 1560 nM, 10 nM and 201 nM, respectively.
The like results for `Cc1ccccc1NC(=O)OCC(Oc1cccc2sc(C(=N)N)cc12)c1ccccc1` (stereo not drawn) were, in that order, 148, 36, 1180 nM, 8 nM and 308 nM.
Turning to `CC(=O)NCC(Oc1cccc2sc(C(=N)N)cc12)c1ccccc1` (stereo not drawn), the inhibition constant Ki in assay [2] turned out to be 1300 nM; in assay [4], 340 nM; in assay [5], 220 nM.
On to `COC(=O)C(Oc1cccc2sc(C(=N)N)cc12)c1ccccc1` (stereo not drawn), for which the Ki in assay [2] turned out to be 13800 nM; in assay [4] it was 500 nM; in assay [5] it was 500 nM.
In the case of `COc1ccc(NC(=O)C(Oc2cccc3sc(C(=N)N)cc23)c2ccccc2)cc1` (stereo not drawn), the Ki in assay [2] worked out at 52 nM; in assay [4] it was 140 nM; in assay [5], 140 nM.
In the case of `N=C(N)c1cc2c(OC(C(=O)Nc3ccc(C(=O)N4CCCC4)cc3)c3ccccc3)cccc2s1` (stereo not drawn), the inhibition constant Ki in assay [2] worked out at 0.5 nM; in assay [4] it was 290 nM; in assay [5], 130 nM.
Turning to `N=C(N)c1cc2c(OC(C(=O)NCc3ccccc3)c3ccccc3)cccc2s1` (stereo not drawn), the values for the Ki in assay [2], in assay [4] and in assay [5] were 950 nM, 390 nM and 510 nM, respectively.
The like results for `CCNC(=O)OCC(Oc1cccc2sc(C(=N)N)cc12)c1ccccc1` (stereo not drawn) were, in that order, 360 nM, 28 nM and 150 nM.
Regarding `N=C(N)c1cc2c(OC(CNC(=O)Oc3ccccc3)c3ccccc3)cccc2s1` (stereo not drawn), the Ki was 560 nM in assay [2], 50 nM in assay [4] and 85 nM in assay [5].
Regarding `N=C(N)c1cc2c(OC(COC(=O)Nc3ccccc3CN)c3ccccc3)cc(F)cc2s1` (stereo not drawn), the Ratio Ki in assay [1] came to 486; in assay [3], 190. Besides, the inhibition constant Ki in assay [2] is 2110 nM; in assay [4], 4.4 nM; in assay [5], 828 nM.
The like results for `COCc1cc(NC(=O)OCC(Oc2cccc3sc(C(=N)N)cc23)c2ccccc2)n(C)n1` (stereo not drawn) were, in that order, 173, 12, 1560 nM, 9 nM and 109 nM.
Turning to `CC(C)CNCc1ccccc1NC(=O)OCC(Oc1cccc2sc(C(=N)N)cc12)c1ccccc1` (stereo not drawn), the Ratio Ki in assay [1] stood at 292; in assay [3], 367. Moreover, the Ki in assay [2] is 583 nM; in assay [4], 2 nM; in assay [5], 733 nM.
For `CN(C)CCOc1ccc(NC(=O)OCC(Oc2cccc3sc(C(=N)N)cc23)c2ccccc2)cc1` (stereo not drawn), in that order: 218, 50, 872 nM, 4 nM and 201 nM.
